Test results published in ChEMBL document CHEMBL1764953, “Discovery of orally active carboxylic acid derivatives of 2-phenyl-5-trifluoromethyloxazole-4-carboxamide as potent diacylglycerol acyltransferase-1 inhibitors for the potential treatment of obesity and diabetes” (J Med Chem, 2011).
The source made the active and inactive calls. No cut-off for these calls is given here.

What was measured:
[1] = Volume of distribution in Beagle dog at 5 mg/kg, iv; format: ADME, organism-based, Canis lupus familiaris; design: dose 5 mg/kg, route intravenous; conditions: in vivo
[2] = Clearance in Beagle dog at 5 mg/kg, iv; format: ADME, organism-based, Canis lupus familiaris; design: dose 5 mg/kg, route intravenous; conditions: in vivo
In short: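 Plasma levels by protein precipitation with acetonitrile and LC-MS/MS (linear range 5.0–5000 ng/mL); noncompartmental analysis; mean of n = 3.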

[3] = Inhibition of P-glycoprotein
[4] = Oral bioavailability in Hanover Wistar rat at 10 mg/kg; format: ADME, organism-based; conditions: in vivo
In short: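 Hanover Wistar rats (n = 3) with jugular/femoral cannulae, oral gavage of a 2 mg/mL suspension in 2% Klucel LF with 0.1% Tween 80; femoral-vein sampling, EDTA plasma, acetonitrile precipitation, LC-MS/MS (5.0–5000 ng/mL), noncompartmental analysis; F relative to 5 mg/kg iv; mean of n = 3.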

Rattus norvegicus [5] = assay: Antiobesity activity in diet-induced obese rat assessed as decrease in food intake at 1 mg/kg, po administered once daily for 3 weeks; format: functional; design: scale not given: the % may be the effect or the level left
In short: (§1)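 Male DIO rats, 19 weeks old, on high fat diet for 12 weeks, dosed po once daily with Klucel (hydroxypropyl cellulose) suspension for 22 days; 10 rats per group. Body weight followed throughout; daily food intake recorded on days 1–3, 8, 9, 15 and 16, values averaged per group.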

[6] = Tmax in Beagle dog at 10 mg/kg, po; format: ADME, organism-based, Canis lupus familiaris; design: dose 10 mg/kg, route oral; conditions: in vivo
In short: (§2)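 Oral gavage to rats (jugular/femoral vein-cannulated, femoral vein blood sampling) or beagle dogs, n = 3, as a 2 mg/mL suspension in 2% Klucel LF with 0.1% Tween 80 in water. Plasma extracted by acetonitrile protein precipitation and quantified by LC-MS/MS (linear 5.0–5000 ng/mL). Noncompartmental analysis; mean of 3.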

[7] = Volume of distribution in Hanover Wistar rat at 5 mg/kg, iv; format: ADME, organism-based; design: dose 5 mg/kg, route intravenous; conditions: in vivo
Cytochrome P450 2C9 = Cytochrome P450 2C9 (Homo sapiens, UniProt P11712); assay: Inhibition of CYP2C9; format: ADME
[8] = Lipophilicity, log D of the compound; format: physicochemical; conditions: octanol/water
[9] = Association constant pKa of the compound; format: physicochemical
Cytochrome P450 2C19 = Cytochrome P450 2C19 (Homo sapiens, UniProt P33261); assay: Inhibition of CYP2C19; format: ADME
[10] = Half life in Hanover Wistar rat at 5 mg/kg, iv; format: ADME, organism-based; design: dose 5 mg/kg, route intravenous; conditions: in vivo
In short: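 Hanover Wistar rats (n = 3) cannulated in jugular and femoral veins, dosed iv 5 mg/kg via jugular vein as a solution in 2% DMA, 15% PEG400, 77% of 28% HPβCD in pH 7 PBS. Femoral-vein blood, EDTA plasma, acetonitrile precipitation, LC-MS/MS, noncompartmental analysis; mean of n = 3.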

Rattus norvegicus [11] = assay: Antiobesity activity in diet-induced obese rat assessed as reduction in body weight gain at 3 mg/kg, po administered once daily for 3 weeks; format: functional; design: scale not given: the % may be the effect or the level left; in short: as §1
Rattus norvegicus [12] = assay: Antiobesity activity in diet-induced obese rat assessed as reduction in body weight gain at 0.3 mg/kg, po administered once daily for 3 weeks; format: functional; design: scale not given: the % may be the effect or the level left; in short: as §1
[13] = Cmax in diet-induced obese rat at 1 mg/kg, po administered once daily for 3 weeks; format: ADME, organism-based; design: dose 1 mg/kg, route oral; conditions: in vivo
Rattus norvegicus [14] = assay: Antidiabetic activity in diet-induced obese Sprague-Dawley rat assessed as effect on insulin level at 3 mg/kg, po administered once daily for 3 weeks measured after 30 mins by OGTT; format: functional, organism-based; design: dose 3 mg/kg
In short: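 DIO rats (n = 10/group) on high fat diet, dosed po once daily in Klucel suspension for 3 weeks. On day 21 an oral glucose challenge of 2 g/kg was given, and plasma insulin was measured at the 30 min time point.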

[15] = Tmax in Hanover Wistar rat at 10 mg/kg, po; format: ADME, organism-based; design: dose 10 mg/kg, route oral; conditions: in vivo; in short: as §2
[16] = molecular target: T1, Sterol O-acyltransferase 2 (Homo sapiens, UniProt O75908); assay: Inhibition of human ACAT2 expressed in human HepG2 cells after incubated with compound for 15 mins measured after 1 hr using palmitoyl-1-14C-coenzyme A by TLC assay; format: cell-based
T1 sequence (O75908 whole entry): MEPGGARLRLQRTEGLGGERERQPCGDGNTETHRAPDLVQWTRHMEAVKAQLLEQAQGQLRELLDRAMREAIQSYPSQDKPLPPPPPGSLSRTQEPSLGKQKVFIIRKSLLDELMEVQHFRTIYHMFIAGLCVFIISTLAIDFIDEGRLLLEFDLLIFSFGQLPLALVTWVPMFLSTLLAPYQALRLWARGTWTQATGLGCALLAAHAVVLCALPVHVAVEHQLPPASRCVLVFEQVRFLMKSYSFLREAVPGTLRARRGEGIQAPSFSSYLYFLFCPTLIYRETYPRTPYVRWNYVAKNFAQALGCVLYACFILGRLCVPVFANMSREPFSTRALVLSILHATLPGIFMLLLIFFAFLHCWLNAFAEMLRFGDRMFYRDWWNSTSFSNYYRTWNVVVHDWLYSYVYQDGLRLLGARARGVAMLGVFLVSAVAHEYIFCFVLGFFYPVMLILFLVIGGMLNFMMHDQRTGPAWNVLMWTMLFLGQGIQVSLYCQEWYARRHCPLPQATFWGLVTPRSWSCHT
In short: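 HepG2 membranes (mixed ACAT1/ACAT2), 2.6 mg/mL stock, diluted to 0.52 mg/mL in Tris pH 7.5 buffer. Preincubated 15 min on ice with compound (0–600 μM solutions in 20% DMSO), then 2.37 μM [1-14C]palmitoyl-CoA solution added. Product extracted and resolved by TLC with phosphoimager read-out.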

[17] = molecular target: T2, Diacylglycerol O-acyltransferase 2 (Homo sapiens, UniProt Q96PD7); assay: Inhibition of human DGAT2 expressed in baculovirus infected Sf9 cells using palmitoyl-1-14C-coenzyme A by TLC assay
T2 sequence (Q96PD7 whole entry): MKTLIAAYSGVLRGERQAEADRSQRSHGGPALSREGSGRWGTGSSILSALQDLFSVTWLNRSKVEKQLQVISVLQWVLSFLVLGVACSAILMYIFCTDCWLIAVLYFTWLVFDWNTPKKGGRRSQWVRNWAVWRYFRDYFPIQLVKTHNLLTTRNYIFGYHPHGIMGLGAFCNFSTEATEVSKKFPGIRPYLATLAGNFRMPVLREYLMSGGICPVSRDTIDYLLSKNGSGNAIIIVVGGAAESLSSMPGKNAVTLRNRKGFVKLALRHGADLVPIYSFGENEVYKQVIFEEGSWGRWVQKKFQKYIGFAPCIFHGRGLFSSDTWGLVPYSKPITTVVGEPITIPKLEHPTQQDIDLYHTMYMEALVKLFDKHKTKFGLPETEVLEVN
In short: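 DGAT-2 membranes from baculovirus-infected Sf9 cells, diluted to 0.313 mg/mL in 50 mM Tris pH 7.5, 20 mM MgCl2, 0.25 M sucrose. Preincubated 15 min on ice with compound (0–600 μM solutions in 20% DMSO), then DAG and 8.3 μM [14C]palmitoyl-CoA solutions added; 5 min at 37 °C. Lipids extracted with chloroform/methanol, resolved by TLC, phosphoimager read-out.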

Rattus norvegicus [18] = assay: Antidiabetic activity in diet-induced obese Sprague-Dawley rat assessed as decrease in glucose excursion at 3 mg/kg, po administered once daily for 3 weeks by OGTT; format: functional; design: scale not given: the % may be the effect or the level left
In short: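 Male Sprague-Dawley DIO rats (n = 10/group), 550–650 g, reverse light/dark cycle, high fat diet from 7 weeks of age; dosed po once daily in Klucel suspension.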

Cytochrome P450 3A4 = Cytochrome P450 3A4 (Homo sapiens, UniProt P08684); assay: Inhibition of CYP3A4; format: ADME
Sequence of Cytochrome P450 3A4 (P08684 whole entry): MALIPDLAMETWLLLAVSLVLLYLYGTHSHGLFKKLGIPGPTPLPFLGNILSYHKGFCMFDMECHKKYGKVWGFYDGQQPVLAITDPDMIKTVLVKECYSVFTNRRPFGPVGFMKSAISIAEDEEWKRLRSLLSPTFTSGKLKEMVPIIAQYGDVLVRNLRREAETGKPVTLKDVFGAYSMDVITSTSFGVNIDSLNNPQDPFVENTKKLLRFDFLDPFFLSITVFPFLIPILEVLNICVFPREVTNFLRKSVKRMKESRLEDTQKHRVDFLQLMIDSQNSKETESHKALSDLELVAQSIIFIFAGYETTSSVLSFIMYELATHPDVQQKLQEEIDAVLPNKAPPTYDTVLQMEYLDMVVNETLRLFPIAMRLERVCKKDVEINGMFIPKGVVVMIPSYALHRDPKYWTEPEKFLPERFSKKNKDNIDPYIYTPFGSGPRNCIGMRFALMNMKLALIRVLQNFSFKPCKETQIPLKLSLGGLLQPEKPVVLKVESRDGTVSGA

Sequence of Cytochrome P450 2C19 (P33261 whole entry): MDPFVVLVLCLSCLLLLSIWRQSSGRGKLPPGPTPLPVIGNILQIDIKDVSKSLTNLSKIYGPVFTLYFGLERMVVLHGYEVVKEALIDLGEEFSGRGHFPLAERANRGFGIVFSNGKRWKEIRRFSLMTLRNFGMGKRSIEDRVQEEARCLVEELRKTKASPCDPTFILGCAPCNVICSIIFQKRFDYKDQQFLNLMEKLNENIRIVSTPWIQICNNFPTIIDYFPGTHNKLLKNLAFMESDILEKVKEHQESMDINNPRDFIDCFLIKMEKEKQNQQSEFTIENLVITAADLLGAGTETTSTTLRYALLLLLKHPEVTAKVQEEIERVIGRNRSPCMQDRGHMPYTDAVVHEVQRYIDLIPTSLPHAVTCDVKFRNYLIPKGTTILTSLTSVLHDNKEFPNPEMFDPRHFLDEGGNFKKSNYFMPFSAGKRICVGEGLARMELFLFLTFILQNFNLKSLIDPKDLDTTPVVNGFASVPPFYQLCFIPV
Sequence of Cytochrome P450 2C9 (P11712 whole entry): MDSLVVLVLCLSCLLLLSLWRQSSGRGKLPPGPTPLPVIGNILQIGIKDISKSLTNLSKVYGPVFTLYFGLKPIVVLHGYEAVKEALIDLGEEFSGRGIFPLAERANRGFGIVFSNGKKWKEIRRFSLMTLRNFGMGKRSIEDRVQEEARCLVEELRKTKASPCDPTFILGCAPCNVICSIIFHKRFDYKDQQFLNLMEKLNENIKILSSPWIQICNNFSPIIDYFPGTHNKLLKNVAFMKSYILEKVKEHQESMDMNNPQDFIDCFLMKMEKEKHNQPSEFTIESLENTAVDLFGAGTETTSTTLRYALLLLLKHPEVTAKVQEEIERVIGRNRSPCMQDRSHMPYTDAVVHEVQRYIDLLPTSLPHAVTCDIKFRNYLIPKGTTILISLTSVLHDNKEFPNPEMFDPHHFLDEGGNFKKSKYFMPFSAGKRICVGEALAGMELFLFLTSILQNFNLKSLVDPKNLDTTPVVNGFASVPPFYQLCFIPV

O=C(Nc1ccc(C2CCN(C(=O)[C@H]3CC[C@H](C(=O)O)CC3)CC2)cc1)c1nc(-c2ccccc2)oc1C(F)(F)F
Vd [1]: 0.38 L/kg | clearance [2]: 0.078 L/h/kg | inhibition [3]: inactive | bioavailability [4]: 73% | Activity (Rattus norvegicus [5]): 19% | Tmax [6]: 2 h | Vd [7]: 0.27 L/kg | IC50 (Cytochrome P450 2C9): > 50 µM | logD [8]: 2.34 | pKa [9]: 5.78 | IC50 (Cytochrome P450 2C19): > 50 µM | half-life [10]: 8.6 h | Activity (Rattus norvegicus [11]): 8% | Activity (Rattus norvegicus [12]): 5% | Cmax [13]: 4.8 µM | Activity (Rattus norvegicus [14]): inactive | Tmax [15]: 12 h | IC50 [16]: 68.4 µM | IC50 [17]: > 100 µM | Activity (Rattus norvegicus [18]): 15% | IC50 (Cytochrome P450 3A4): > 50 µM
